Assay results published in paper PMC6028879 (Clinical Pharmacokinetics, 2018).

Columns and labels:
[1] = ulipristal acetate with ketoconazole; cited from earlier work
Drug-drug interaction = format: in vivo, human; settings: ITZ 200 mg oral solution once daily; during the blood sampling period for VPR
How it was run: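 This was a fixed-sequence, open-label study. In period 1, the test compound was given as a single oral 4 mg tablet, fasted, with water. After a washout of ≥ 4 weeks, itraconazole 200 mg oral solution was given once daily for 14 days. On day 4 the test compound was dosed 1 h after itraconazole. Plasma was sampled to 11 or 13 days and measured by validated LC–MS/MS. Non-compartmental analysis was used. Log-transformed AUC0–11d and Cmax were analysed by ANOVA with treatment and subject effects, giving ratio estimates, 90% CI and 95% PI.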

SMILES | increase in exposure with ketoconazole [1] | geometric mean ITZ trough concentrations (Drug-drug interaction)
CC(=O)O[C@]1(C(C)=O)CC[C@H]2[C@@H]3CCC4=CC(=O)CCC4=C3[C@@H](c3ccc(N(C)C)cc3)C[C@@]21C [ulipristal acetate] | 5.8 fold | 
CCC(C)n1ncn(-c2ccc(N3CCN(c4ccc(OCC5COC(Cn6cncn6)(c6ccc(Cl)cc6Cl)O5)cc4)CC3)cc2)c1=O (centres unmarked) [ITZ, Itraconazole] |  | above 530 µg/L
